Assay [1] addresses T1, Peroxisome proliferator-activated receptor alpha (Homo sapiens) (UniProt Q07869).
T1 sequence (whole entry): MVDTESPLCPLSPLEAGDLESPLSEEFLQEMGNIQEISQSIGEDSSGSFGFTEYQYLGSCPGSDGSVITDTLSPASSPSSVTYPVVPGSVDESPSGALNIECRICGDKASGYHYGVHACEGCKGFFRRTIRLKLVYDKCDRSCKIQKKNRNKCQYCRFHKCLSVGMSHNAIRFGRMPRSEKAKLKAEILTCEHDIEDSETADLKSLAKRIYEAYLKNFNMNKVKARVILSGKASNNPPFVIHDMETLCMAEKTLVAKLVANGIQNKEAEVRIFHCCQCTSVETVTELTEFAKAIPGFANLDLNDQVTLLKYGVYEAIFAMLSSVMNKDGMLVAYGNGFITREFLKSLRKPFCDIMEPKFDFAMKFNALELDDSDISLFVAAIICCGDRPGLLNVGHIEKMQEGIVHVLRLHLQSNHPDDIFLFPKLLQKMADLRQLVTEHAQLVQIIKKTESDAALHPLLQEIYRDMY
The experiment in a line: Agonist activity at human PPARalpha expressed in HepG2 cells co-transfected with PPRE3-TK-luc assessed as beta-galactosidase activity after 20 to 22 hrs by luciferase based transactivation assay relative to WY-14643. The format is functional, cell-based. In outline:
(§1)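 HepG2 (MEM, 10% FBS, NEAA, pyruvate, pen/strep) seeded 400,000 cells/well, transfected (Superfect) with pSG5 vector carrying full-length hPPAR cDNA plus PPRE3-TK-luc; 3 h at 37 °C, 5% CO2, then ligand-containing medium added, 20–22 h.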

The target in assay [2] is T2, Peroxisome proliferator-activated receptor delta (Homo sapiens) (UniProt Q03181).
T2 sequence (whole entry): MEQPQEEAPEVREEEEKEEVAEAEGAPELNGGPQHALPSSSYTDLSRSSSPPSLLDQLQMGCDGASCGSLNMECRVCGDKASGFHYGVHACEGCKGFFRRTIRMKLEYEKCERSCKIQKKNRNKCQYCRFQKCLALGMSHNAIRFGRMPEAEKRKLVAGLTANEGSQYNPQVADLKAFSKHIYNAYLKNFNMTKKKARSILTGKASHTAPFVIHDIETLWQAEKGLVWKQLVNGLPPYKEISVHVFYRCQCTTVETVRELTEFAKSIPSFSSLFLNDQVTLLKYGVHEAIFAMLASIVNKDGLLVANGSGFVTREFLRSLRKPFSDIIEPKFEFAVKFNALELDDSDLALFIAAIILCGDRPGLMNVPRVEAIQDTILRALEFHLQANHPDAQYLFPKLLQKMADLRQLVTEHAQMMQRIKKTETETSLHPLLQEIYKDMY
The experiment in a line: Agonist activity at human PPARdelta expressed in HepG2 cells co-transfected with PPRE3-TK-luc assessed as beta-galactosidase activity after 20 to 22 hrs by luciferase based transactivation assay relative to GW-501516. The format is functional, cell-based. Put shortly:
as §1

Assay [3] deals with T3, Peroxisome proliferator-activated receptor gamma (Homo sapiens, UniProt P37231).
T3 sequence (P37231 whole entry): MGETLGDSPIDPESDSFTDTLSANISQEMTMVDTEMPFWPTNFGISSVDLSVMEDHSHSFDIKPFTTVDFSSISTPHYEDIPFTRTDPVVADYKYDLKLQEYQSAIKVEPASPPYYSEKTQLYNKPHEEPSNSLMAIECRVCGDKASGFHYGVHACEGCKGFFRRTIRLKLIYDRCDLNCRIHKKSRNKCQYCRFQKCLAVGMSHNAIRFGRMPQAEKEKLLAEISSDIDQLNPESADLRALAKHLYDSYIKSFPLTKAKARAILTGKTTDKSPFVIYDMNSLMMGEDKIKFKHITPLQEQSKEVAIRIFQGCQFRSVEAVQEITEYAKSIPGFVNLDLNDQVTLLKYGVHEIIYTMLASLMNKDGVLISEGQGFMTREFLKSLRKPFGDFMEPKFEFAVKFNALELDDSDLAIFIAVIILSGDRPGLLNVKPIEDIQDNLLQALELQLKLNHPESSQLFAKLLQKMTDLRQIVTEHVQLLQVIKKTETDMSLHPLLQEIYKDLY
Format: functional, cell-based, HepG2.

Assay [4] has as its target T4, Peroxisome proliferator-activated receptor delta (Homo sapiens, UniProt Q03181).
T4 sequence (Q03181 whole entry): T2 sequence (whole entry)
The experiment in a line: Agonist activity at human PPARdelta expressed in HepG2 cells co-transfected with PPRE3-TK-luc assessed as beta-galactosidase activity after 20 to 22 hrs by luciferase based transactivation assay. The format is functional, cell-based.

For assay [5], the system named is Mus musculus. The experiment in a line: Antihyperglycemic activity in db/db mouse assessed as reduction of serum glucose level at 3 mg/kg, po qd for 14 days relative to control. The format is functional. Also on record: scale not given: the % may be the effect or the level left. Put shortly: (§2)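 Male db/db mice, 12–14 weeks, 30–40 g, tail-bled before the study. Groups of six were matched for plasma glucose, TG and TC. Dosing was oral once daily for 14 days, with vehicle 0.5% methylcellulose in water, and mice were fed ad libitum. About 1 h after the last dose, mice were tail-bled and serum/plasma glucose and TG measured. Values are % change versus vehicle-treated mice, mean ± SD (n = 6).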

The subject of assay [6] is Mus musculus. The experiment in a line: Antihyperlipidemic activity in db/db mouse assessed as reduction of serum triglyceride level at 3 mg/kg, po qd for 14 days relative to control. The format is functional. Further details: scale not given: the % may be the effect or the level left. In outline: as §2
In assay [7] the target is T5, Peroxisome proliferator-activated receptor alpha (Homo sapiens, UniProt Q07869).
T5 sequence (Q07869 whole entry): T1 sequence (whole entry)
The experiment in a line: Agonist activity at human PPARalpha expressed in HepG2 cells co-transfected with PPRE3-TK-luc assessed as beta-galactosidase activity after 20 to 22 hrs by luciferase based transactivation assay. The format is functional, cell-based.

Assay [8] concerns Mus musculus. The experiment in a line: Antihyperglycemic activity in db/db mouse assessed as reduction of serum glucose level at 10 mg/kg, po qd for 14 days relative to control. Format: functional. Further details: scale not given: the % may be the effect or the level left. Put shortly:
as §2

Assay [9] has as its system Mus musculus. Description: Antihyperlipidemic activity in db/db mouse assessed as reduction of serum triglyceride level at 10 mg/kg, po qd for 14 days relative to control. Format: functional. Also on record: scale not given: the % may be the effect or the level left. In outline: as §2
The test system of assay [10] is Syrian golden hamster. Description: Antihyperlipidemic activity in high fat-high cholesterol-fructose fed hamster assessed as increase of serum HDL-cholesterol level at 10 mg/kg, po qd for 14 days. The format is functional, organism-based. Also on record: dose 10 mg/kg. The settings on record: Mesocricetus auratus.
Assay [11] concerns Syrian golden hamster. The experiment in a line: Antihyperlipidemic activity in high fat-high cholesterol-fructose fed hamster assessed as decrease of serum LDL-cholesterol level at 10 mg/kg, po qd for 14 days. The settings on record: Mesocricetus auratus. Format: functional, organism-based. Also on record: dose 10 mg/kg.

Calls of active or inactive are those of the source. The calls are words filed in the database; no cut-off is given here.

The values below come from ChEMBL document CHEMBL1641508, “Effect of structurally constrained oxime-ether linker on PPAR subtype selectivity: Discovery of a novel and potent series of PPAR-pan agonists” (Bioorg Med Chem, 2011).

The EC50 is the concentration at which the effect is half-maximal.

`C/C(=N\OCc1nc(-c2ccccc2)oc1C)c1ccc(OCC(=O)O)cc1`: the figures for the Emax in assay [1] and in [2] were 58.8% and 52.1%, respectively.

For `CC(C)(Oc1ccc(CCNC(=O)c2ccc(Cl)cc2)cc1)C(=O)O` [BEZAFIBRATE], the EC50 amounted to 57200 nM in assay [3] and 18900 nM in assay [4].

Turning to `Cc1cc(/C(=N/OCc2nc(-c3ccccc3)oc2C)C2CCCCC2)ccc1OCC(=O)O`, the results for the Emax in [1] and in [2] were 9.7% and 58.8%, respectively.

For the molecule `C/C(=N\OCc1sc(-c2ccc(C(F)(F)F)cc2)nc1C)c1ccc(OCC(=O)O)cc1`, the Emax was determined as 86.2% in assay [1] and 60.6% in assay [2].

As to `Cc1cc(SCc2sc(-c3ccc(C(F)(F)F)cc3)nc2C)ccc1OCC(=O)O`, in assay [1], the Emax was found to be 76.9%.

Take `CCO[C@@H](Cc1ccc(OCCc2ccc(OS(C)(=O)=O)cc2)cc1)C(=O)O` [TESAGLITAZAR]: the Activity with Mus musculus [5] is on record as -60.2%; with Mus musculus [6], -54.4%.

For `CC/C(=N\OCc1sc(-c2ccc(C(F)(F)F)cc2)nc1C)c1ccc(OCC(=O)O)c(C)c1`, the results for the Emax in assay [1] and in [2] were 96.4% and 61.9%, respectively. Besides, the half-maximal effective concentration (EC50) was found to be 120 nM in [7], 800 nM in [3] and 800 nM in assay [4].

As for `C/C(=N\OCc1nc(-c2ccccc2)oc1C)c1ccc(OCC(=O)O)c(C)c1`, the Emax in [1] is 84.5%; in assay [2], 74.5%. The EC50 stood at 500 nM in assay [7], 300 nM in assay [3] and 800 nM in assay [4]. The Activity in the assay on Mus musculus [8] is on record as -59.9%; in the assay with Mus musculus [9], -52.4%. The result in the assay on Syrian golden hamster [10] and with Syrian golden hamster [11] was Active.

With `Cc1cc(/C(=N/OCc2sc(-c3ccc(C(F)(F)F)cc3)nc2C)C2CCCCC2)ccc1OCC(=O)O`, the Emax in [1] amounted to 57.9%; in [2], 98.7%. Further, the results for the concentration for a half-maximal effect (EC50) in assay [7], in assay [3] and in assay [4] were 1600 nM, 1000 nM and 700 nM, respectively.

With `CC/C(=N\OCc1nc(-c2ccccc2)oc1C)c1ccc(OCC(=O)O)cc1`, the Emax in assay [1] came to 42.5%; in assay [2] it was 46.4%.

`CCC/C(=N\OCc1nc(-c2ccc(C)cc2)oc1C)c1ccc(OCC(=O)O)c(C)c1`: the Emax in assay [1] was 33.3%; in assay [2], 46.8%.

On to `C/C(=N\OCc1nc(-c2ccc(C)cc2)oc1C)c1ccc(OCC(=O)O)cc1`, for which the Emax in [1] came out at 51.1%; in assay [2], 48.1%.

Take `CCC/C(=N\OCc1sc(-c2ccc(C(F)(F)F)cc2)nc1C)c1ccc(OCC(=O)O)c(C)c1`: the Emax in assay [1] came to 58.7%; in assay [2], 48.3%.

`CCC/C(=N\OCc1nc(-c2ccccc2)oc1C)c1ccc(OCC(=O)O)c(C)c1`: the figures for the Emax in assay [1] and in [2] were 14.1% and 51.7%, respectively.

In the case of `C/C(=N\OCc1nc(-c2ccc(C)cc2)oc1C)c1ccc(OCC(=O)O)c(C)c1`, the Emax in assay [1] was 45.3%; in [2] it was 67.6%. Further, the concentration giving a half-maximal response (EC50) in [7] amounted to 150 nM; in [3], 400 nM; in assay [4] it was 300 nM.

For `C/C(=N\OCc1sc(-c2ccc(C(F)(F)F)cc2)nc1C)c1ccc(OCC(=O)O)c(C)c1`, the figures for the Emax in assay [1] and in [2] were 99.8% and 90.1%, respectively. For the same molecule, the results for the half-maximal effective concentration (EC50) in assay [7], in assay [3] and in assay [4] were 8 nM, 6 nM and 10 nM, respectively. Moreover, the Activity in the assay on Mus musculus [8] is -23.2%; in the assay on Mus musculus [9] it was -36.5%. Moreover, the result in the assay with Syrian golden hamster [10] and with Syrian golden hamster [11] was Active.

In the case of `CC/C(=N\OCc1sc(-c2ccc(C(F)(F)F)cc2)nc1C)c1ccc(OCC(=O)O)cc1`, the Emax is 97.5% in [1] and 41.4% in assay [2].

For the molecule `Cc1ccc(-c2nc(CO/N=C(/c3ccc(OCC(=O)O)c(C)c3)C3CCCCC3)c(C)o2)cc1`, the Emax in assay [1] came out at 14.1%; in assay [2], 56.6%.

Turning to `CC/C(=N\OCc1nc(-c2ccc(C)cc2)oc1C)c1ccc(OCC(=O)O)c(C)c1`, the figures for the Emax in assay [1] and in assay [2] were 72.6% and 56.3%, respectively.

As to `CC/C(=N\OCc1nc(-c2ccccc2)oc1C)c1ccc(OCC(=O)O)c(C)c1`, the results for the Emax in assay [1] and in [2] were 56.4% and 72.3%, respectively.

With `CC/C(=N\OCc1nc(-c2ccc(C)cc2)oc1C)c1ccc(OCC(=O)O)cc1`, the Emax in assay [1] turned out to be 68.5%; in [2], 49.2%.
